Changes are numbered by the printed parent chain.
Each compound was assayed on T1, OR2C3. Details: stereoisomer not certain.
T1 sequence (whole entry): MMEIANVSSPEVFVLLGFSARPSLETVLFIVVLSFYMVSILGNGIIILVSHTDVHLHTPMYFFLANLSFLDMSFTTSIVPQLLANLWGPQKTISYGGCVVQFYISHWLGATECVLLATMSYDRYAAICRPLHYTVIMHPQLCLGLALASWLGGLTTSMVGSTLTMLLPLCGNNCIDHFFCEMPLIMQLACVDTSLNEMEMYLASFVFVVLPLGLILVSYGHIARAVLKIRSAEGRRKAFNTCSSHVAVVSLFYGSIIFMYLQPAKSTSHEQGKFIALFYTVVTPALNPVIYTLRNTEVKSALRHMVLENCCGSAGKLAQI
Summary of the method: (§1)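 Values were gathered from published papers (main text and supplementary material), with extra details requested from the original authors when needed, and checked for typos and inconsistencies. Each receptor–molecule pair is called responsive (active) if the original authors judged the measured signal statistically different from baseline, and non-responsive (inactive) otherwise. Assay methods varied by source, often transient mammalian cell-line luciferase assays. Recorded details include cell line, G-protein, co-transfected protein and tags.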

Compound	odorant receptor agonist call
CC1=C(O)C(=O)OC1C (configuration not stated)	inactive
CC1=NC(C)C(C)S1 (configuration not stated)	inactive
CC1=C(O)C(=O)C(C)O1 (configuration not stated)	inactive

These compounds were tested on T2, OR2C3. Details: stereoisomer not certain.
T2 sequence (whole entry): T1 sequence (whole entry) with A20T, V289L
Summary of the method: as §1

Compound	odorant receptor agonist call
CC1=C(O)C(=O)OC1C (configuration not stated)	inactive
CC1=NC(C)C(C)S1 (configuration not stated)	inactive
CC1=C(O)C(=O)C(C)O1 (configuration not stated)	inactive

These compounds were tested against T3, OR2D2 (Homo sapiens) (UniProt Q9H210). Details: stereoisomer not certain.
T3 sequence (whole entry): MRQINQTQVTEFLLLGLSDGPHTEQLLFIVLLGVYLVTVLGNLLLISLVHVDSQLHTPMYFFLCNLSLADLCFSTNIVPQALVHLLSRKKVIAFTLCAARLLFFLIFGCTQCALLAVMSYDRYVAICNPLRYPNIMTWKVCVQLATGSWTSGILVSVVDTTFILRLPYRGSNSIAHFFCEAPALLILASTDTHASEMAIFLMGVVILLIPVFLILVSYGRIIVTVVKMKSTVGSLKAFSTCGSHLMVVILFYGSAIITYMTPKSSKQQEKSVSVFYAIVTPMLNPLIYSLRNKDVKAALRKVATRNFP
Summary of the method: as §1

Compound	odorant receptor agonist call
CC1=C(O)C(=O)OC1C (configuration not stated)	inactive
CC1=NC(C)C(C)S1 (configuration not stated)	inactive
CC1=C(O)C(=O)C(C)O1 (configuration not stated)	inactive
CCCCCCC=CCCC=O	inactive

These compounds were tested on T4, OR2D2 S148P I163T M202T. Details: stereoisomer not certain.
T4 sequence (whole entry): T3 sequence (whole entry) with S148P, I163T, M202T
Summary of the method: as §1

Compound	odorant receptor agonist call
CC1=C(O)C(=O)OC1C (configuration not stated)	inactive
CC1=NC(C)C(C)S1 (configuration not stated)	inactive
CC1=C(O)C(=O)C(C)O1 (configuration not stated)	inactive
CCCCCCC=CCCC=O	inactive

Each compound was assayed against T5, OR2D3 (Homo sapiens) (UniProt Q8NGH3). Details: stereoisomer not certain.
T5 sequence (whole entry): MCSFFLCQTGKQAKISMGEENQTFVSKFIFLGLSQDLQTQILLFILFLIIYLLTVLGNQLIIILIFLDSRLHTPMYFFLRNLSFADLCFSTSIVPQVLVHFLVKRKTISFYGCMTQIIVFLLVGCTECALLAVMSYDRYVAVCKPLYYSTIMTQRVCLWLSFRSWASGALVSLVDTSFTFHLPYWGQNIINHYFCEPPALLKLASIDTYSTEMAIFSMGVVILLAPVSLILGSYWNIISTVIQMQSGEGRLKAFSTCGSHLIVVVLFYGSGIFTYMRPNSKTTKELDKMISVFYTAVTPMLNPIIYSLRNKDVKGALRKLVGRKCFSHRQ
Summary of the method: as §1

Compound	odorant receptor agonist call
CC1=C(O)C(=O)OC1C (configuration not stated)	inactive
CC1=NC(C)C(C)S1 (configuration not stated)	inactive
CC1=C(O)C(=O)C(C)O1 (configuration not stated)	inactive
CCCCCCC=CCCC=O	inactive

These compounds were tested on T6, OR2D3 R155W. Details: stereoisomer not certain.
T6 sequence (whole entry): T5 sequence (whole entry) with R155W
Summary of the method: as §1

Compound	odorant receptor agonist call
CC1=C(O)C(=O)OC1C (configuration not stated)	inactive
CC1=NC(C)C(C)S1 (configuration not stated)	inactive
CC1=C(O)C(=O)C(C)O1 (configuration not stated)	inactive
CCCCCCC=CCCC=O	inactive

— the M2OR odorant receptor database
